# Activity calls are given as the source filed them. The calls are words filed in the database; no cut-off is given here.
# Assays:
# [1] = Solubility in PBS buffer; assay type: physicochemical
# PRMT5/MEP50 complex = PRMT5/MEP50 complex (Homo sapiens, UniProt O14744); assay: Displacement of fluorophore-labeled RIOK1 from human PRMT5/WDR77 hetero octameric complex expressed in Sf9 cells by competition fluorescence polarization (FP) assay
# [2] = Stability in mouse plasma assessed as compound remaining relative to control; assay type: ADME, cell-free
# [3] = Stability in human plasma assessed as compound remaining relative to control; assay type: ADME, cell-free
# [4] = target: T1, Protein arginine N-methyltransferase 5 (Homo sapiens, UniProt O14744); assay: Covalent inhibition of human PRMT5 assessed as initial binding constant by LC-MS analysis
# T1 sequence (O14744 whole entry): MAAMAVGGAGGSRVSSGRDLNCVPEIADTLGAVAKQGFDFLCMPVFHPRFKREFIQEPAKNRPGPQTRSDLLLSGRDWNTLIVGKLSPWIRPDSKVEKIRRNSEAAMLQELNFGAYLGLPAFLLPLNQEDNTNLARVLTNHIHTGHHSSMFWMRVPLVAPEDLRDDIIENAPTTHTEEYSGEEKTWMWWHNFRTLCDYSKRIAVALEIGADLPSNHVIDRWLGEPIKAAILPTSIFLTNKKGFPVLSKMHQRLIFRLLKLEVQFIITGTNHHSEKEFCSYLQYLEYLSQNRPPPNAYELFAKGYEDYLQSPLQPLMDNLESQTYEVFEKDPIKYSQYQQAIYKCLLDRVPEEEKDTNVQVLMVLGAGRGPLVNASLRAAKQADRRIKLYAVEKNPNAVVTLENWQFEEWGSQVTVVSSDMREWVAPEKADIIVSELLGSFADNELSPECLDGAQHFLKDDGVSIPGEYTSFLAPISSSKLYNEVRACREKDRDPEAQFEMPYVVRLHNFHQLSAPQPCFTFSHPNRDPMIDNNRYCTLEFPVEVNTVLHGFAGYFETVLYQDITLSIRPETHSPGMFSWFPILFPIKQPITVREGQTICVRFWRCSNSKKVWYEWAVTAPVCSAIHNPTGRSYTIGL
# [5] = target: T1, Protein arginine N-methyltransferase 5; assay: Covalent inhibition of human PRMT5 assessed maximum potential inactivation rate by LC-MS analysis
# [6] = target: T1, Protein arginine N-methyltransferase 5; assay: Covalent inhibition of human PRMT5 assessed as Kinact/Ki ratio by LC-MS analysis
# [7] = Disruption of human N-terminal SmBiT peptide-tagged PRMT5/N-terminal LgBiT tagged RIOK1 complex expressed in intact HEK293T cells measured after 40 mins by NanoBiT assay; assay type: cell-based; details: HEK-293T
# [8] = target: Methylosome protein WDR77 (Homo sapiens) (UniProt Q9BQA1); assay: Binding affinity to human wild type WDR77 assessed as increase in protein mass by deconvoluted mass spectra analysis
# Sequence of Methylosome protein WDR77 (Homo sapiens) (Q9BQA1 whole entry): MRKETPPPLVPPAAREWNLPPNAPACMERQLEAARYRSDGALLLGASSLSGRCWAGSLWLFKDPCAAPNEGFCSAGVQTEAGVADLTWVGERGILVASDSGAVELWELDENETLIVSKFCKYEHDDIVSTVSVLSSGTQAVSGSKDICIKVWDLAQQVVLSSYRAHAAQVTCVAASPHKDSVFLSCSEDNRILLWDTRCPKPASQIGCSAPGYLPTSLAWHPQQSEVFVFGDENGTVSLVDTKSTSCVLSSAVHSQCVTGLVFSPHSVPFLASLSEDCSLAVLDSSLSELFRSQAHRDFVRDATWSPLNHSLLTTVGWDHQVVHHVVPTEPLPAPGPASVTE
# Procedure, shortened: (§1)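 Purified untagged PRMT5:WDR77 (Sf9 co-expressed) exchanged into 10 mM HEPES 7.4, 150 mM NaCl, 1 mM TCEP. Protein diluted to 10 μM; 10 μL protein plus 1 μL compound (0.5 mM stock in DMSO) or DMSO in 90 μL buffer, 4 h at RT. Intact mass by LC-ToF on C4 column at 80 °C, positive ESI, spectra deconvoluted by MaxEnt1.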
# [9] = target: PRMT5/MEP50 complex (Homo sapiens) (UniProt O14744+Q9BQA1); assay: Displacement of full-length pICIn protein from human PRMT5/WDR77 hetero octameric complex at 2 uM pretreated by SPR competition assay
# [10] = test system: Protein arginine N-methyltransferase 5 (Homo sapiens), O14744 [C278A]; assay: Binding affinity to human PRMT5 C278A mutant assessed as increase in protein mass by deconvoluted mass spectra analysis; procedure, shortened: as §1
# Sequence of Protein arginine N-methyltransferase 5 (Homo sapiens), O14744 [C278A] (O14744 whole entry C278A): as the sequence (O14744 whole entry) above, with C278A counted along it
# [11] = target: T1, Protein arginine N-methyltransferase 5; assay: Binding affinity to human wild type PRMT5 assessed as increase in protein mass by deconvoluted mass spectra analysis; procedure, shortened: as §1
# [12] = Displacement of fluorophore-labeled RIOK1 from human PRMT5 C278A mutant/WDR77 hetero octameric complex expressed in Sf9 cells by competition fluorescence polarization (FP) assay
# Procedure, shortened: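 Competition FP with Sf9-expressed untagged PRMT5:WDR77 (WT or C278A) at 200 nM protomer and 10 nM fluorophore-labeled RIOK1 PBM peptide probe. […] Incubated at RT, read at 40 min, 8-point dose range, triplicate. Normalized to DMSO (100) and unlabeled peptide control at 20 μM (0).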
# Sequence of PRMT5/MEP50 complex (O14744 whole entry): as the sequence (O14744 whole entry) above
# Sequence of PRMT5/MEP50 complex (Q9BQA1 whole entry, further chain): as the sequence (Q9BQA1 whole entry) above
SMILES,solubility [1] [µM],IC50 (PRMT5/MEP50 complex) [µM],Stabilty [2] [%],Stabilty [3] [%],also measured
O=C(NC[C@H](O)CN1CCc2ccccc2C1)c1cc(NC2COC2)ncn1,101,,,,
Cc1cnc(NC(=O)Cn2ncc(Cl)c(Cl)c2=O)cc1S(=O)(=O)N(C)C,7.6,,,,
Nc1nc2cc(CC[C@H]3C[C@@H](n4ccc5c(N)ncnc54)[C@H](O)[C@@H]3O)ccc2cc1Br [ONAMETOSTAT],7,,,,
Cc1ncc(NC(=O)Cn2ncc(Cl)c(Cl)c2=O)cc1S(=O)(=O)N1CCCN(C)CC1,96,> 200,3,70,
Cc1ccc(NC(=O)Cn2ncc(Cl)c(Cl)c2=O)cc1S(=O)(=O)N1CCN(C)CC1,89,10.1,0,72,
Cc1ccc(NC(=O)Cn2ncc(Cl)c(Cl)c2=O)cc1S(=O)(=O)N1CCCCC1,0.8,12.7,,,
Cc1ccc(N(C)C(=O)[C@H](C)n2ncc(Cl)cc2=O)cc1S(=O)(=O)NCCc1ccccn1,114,> 200,,,
Cc1ccc(NC(=O)Cn2nccc(Cl)c2=O)cc1S(=O)(=O)NCCc1ccccn1,,> 200,,,IC50 [7]: > 100 µM
Cc1ccc(NC(=O)Cn2ncc(Cl)c(Cl)c2=O)cc1S(=O)(=O)N1CCCN(C)CC1,98,5.4,0,84,
Cc1ccc(NC(=O)C(C)n2ncc(Cl)c(C)c2=O)cc1S(=O)(=O)NCCc1ccccn1 (racemic),,> 200,,,
Cc1ccc(NC(=O)Cn2ncc(F)cc2=O)cc1S(=O)(=O)NCCc1ccccn1,,35.6,,,Ki [4]: 58 µM
Cc1ccc(NC(=O)Cn2ncc(Cl)c(Cl)c2=O)cc1S(=O)(=O)NCCc1cccnc1,88,4.6,21,100,
Cc1ccc(NC(=O)Cn2ncc(Cl)c(Cl)c2=O)cc1S(=O)(=O)NCCc1ccncc1,93,2.5,2,92,
CN(C)S(=O)(=O)N1CCCC(NC(=O)Cn2ncc(Cl)c(Cl)c2=O)C1 (stereo not given),98,> 200,,,
Cc1ccc(NC(=O)Cn2ncc(Cl)c(Cl)c2=O)cc1S(=O)(=O)N(C)C,,14.1,,,

# Second part, led by results:
solubility [1] [µM],IC50 (PRMT5/MEP50 complex) [µM],Stabilty [2] [%],Stabilty [3] [%],SMILES,also measured
14,6.1,,,Cc1cc(C)c(S(=O)(=O)NCCc2ccccn2)cc1NC(=O)Cn1ncc(Cl)c(Cl)c1=O,
19,19.2,,,O=C(Cn1ncc(Cl)c(Cl)c1=O)Nc1cccc(S(=O)(=O)NCCc2ccccn2)c1,
12,4.2,,,CCc1ccc(NC(=O)Cn2ncc(Cl)c(Cl)c2=O)cc1S(=O)(=O)NCCc1ccccn1,
86,> 200,86,89,Cc1ccc(N(C)C(=O)Cn2ncc(Cl)c(Cl)c2=O)cc1S(=O)(=O)NCCc1ccccn1,
70,55.4,97,95,Cc1ccc(NC(=O)[C@@H](C)n2ncc(Cl)c(Cl)c2=O)cc1S(=O)(=O)NCCc1ccccn1,Ki [4]: 78 µM; Kinact [5]: 1.05 min⁻¹; Ratio [6]: 226 M⁻¹ s⁻¹
64,0.3,92,92,Cc1ccc(NC(=O)[C@H](C)n2ncc(Cl)c(Cl)c2=O)cc1S(=O)(=O)NCCc1ccccn1,Ki [4]: 2 µM; Kinact [5]: 1.95 min⁻¹; Ratio [6]: 14600 M⁻¹ s⁻¹
5,4.5,75,96,Cc1ccc(NC(=O)Cn2ncc(Cl)c(Cl)c2=O)nc1S(=O)(=O)NCCc1ccccn1,
3.7,2.5,,,Cc1cc(NC(=O)Cn2ncc(Cl)c(Cl)c2=O)cc(S(=O)(=O)NCCc2ccccn2)c1C,
96,23.3,,,COc1ccc(NC(=O)Cn2ncc(Cl)c(Cl)c2=O)cc1S(=O)(=O)NCCc1ccccn1,
,72.9,,,Cc1ccc(NC(=O)Cn2ncc(Cl)cc2=O)cc1S(=O)(=O)NCCc1ccccn1,Ki [4]: 36 µM
,72.1,,,Cc1ccc(NC(=O)Cn2ncc(F)c(C)c2=O)cc1S(=O)(=O)NCCc1ccccn1,
,0.37,,,Cc1ccc(NC(=O)Cn2ncc(F)c(Cl)c2=O)cc1S(=O)(=O)NCCc1ccccn1,
7.8,39,,,Cc1ccc(NC(=O)Cn2ncc(Cl)c(Cl)c2=O)c(C)c1S(=O)(=O)NCCc1ccccn1,
,2.2,,,Cc1ccc(NC(=O)Cn2ncc(Cl)c(Cl)c2=O)cc1S(=O)(=O)NCCc1ccccn1,Activity [8]: inactive; Activity [9]: Active; Ki [4]: 8 µM; Activity [10]: inactive; Activity [11]: Active; IC50 [12]: > 100 µM

# Reference: ChEMBL document CHEMBL4825730, “Discovery of a First-in-Class Inhibitor of the PRMT5-Substrate Adaptor Interaction” (J Med Chem, 2021)
